ATG4B inh: inhibitors of human ATG4B cysteine protease; ATG4B cleavage of LC3-PLA2, NBD-HPC fluorescence, 1 h; 0.51% of 340,000 active; Q9Y4P1; AID 504462; inhibition, % at 8.33 µM; in the data active = inhibition above about 40%
ALR inh: inhibitors of human sulfhydryl oxidase ALR; purified ALR, DTT oxidation, H2O2 HRP-luminol luminescence; inhibition, % (no concentration beside the values); 3.8% of 290,000 active; AID 485317;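 active = mean replicate inhibition above about 79%, with every replicate also reaching it, limit read from the data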
Target sequence (P55789 whole entry, looked up): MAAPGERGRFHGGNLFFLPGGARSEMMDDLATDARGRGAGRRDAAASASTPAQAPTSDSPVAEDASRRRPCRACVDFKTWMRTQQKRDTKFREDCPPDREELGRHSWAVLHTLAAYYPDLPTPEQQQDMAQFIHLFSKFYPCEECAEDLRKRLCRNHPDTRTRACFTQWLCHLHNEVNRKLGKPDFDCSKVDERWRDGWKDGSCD
Calb FLC: affects C. albicans growth with fluconazole; C. albicans CaCi-2 (fluconazole-resistant clinical isolate) + fluconazole, Alamar Blue growth, 48 h; growth inhibition, % (test concentration not listed); 0.57% of 300,000 active;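 active = growth inhibition above about 58% in most replicates, limit read from the data, passing the limit was not always enough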;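 also: all wells also contain fluconazole at 8 µg/ml as a sub-toxic cotreatment; 0% = median of DMSO wells and 100% = median of geldanamycin control wells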
UCH37 inh: blocks the human deubiquitinase UCH37 | Q9Y5K5 | purified proteasome/UCH37, Ub-AMC cleavage fluorescence | inhibition, % (test concentration not listed) | 0.33% of 330,000 active;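 active = mean inhibition over replicate wells above about 20%, limit read from the data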;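 also: 0% = compound-free wells with enzyme and 100% = wells lacking proteasome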
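System: Proteasome-associated human UCH37 deubiquitinase; Input: 0.15 nM proteasome in added enzyme buffer; Also added: Ub-AMC substrate from 1 µM stock; Incubation: 30 min compound-proteasome preincubation then 25 min substrate reaction, room temperature; Detection: fluorescence, ex 355 nm, em 460 nm; Read-out: % inhibition of Ub-AMC cleavage fluorescence; Benchmarks: no-proteasome and no-compound wells.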
NLRP3 yeast inh: blocks the NALP3 inflammasome reconstituted in yeast; Yeast reconstituted NLRP3/ASC/caspase-1, beta-gal luminescence, 24 h; inhibition, % at 10 µM; 0.39% of 330,000 active;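 active = inhibition of 50% or more; inactive = inhibition below 50%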;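 also: plate controls were induced DMSO wells for no effect and uninduced yeast grown without galactose for full effect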
NALP1 yeast inh: NALP1 inhibition; S. cerevisiae NALP1/ASC/caspase-1 growth, X-gal OD620, 72 h; inhibition, % at 10 µM; 0.61% of 280,000 active; AID 2071; in the data active = inhibition mostly above about 24%, no sharp cut-off; inactive = mostly below about 32%
NALP3 yeast conf: confirmation of NALP3 inhibitors in yeast; shares compounds with NLRP3 yeast inh; yeast expressing human NALP3, luminescence; inhibition, % at 10 µM; 81% of 1,300 active; AID 435006; in the data active = inhibition above about 48%
Casp1 ASC ctr: active in yeast caspase-1-ASC counter-screen for NALP3 inhibitors; shares compounds with NLRP3 yeast inh; AID 488784; inhibition, % at 10 µM; yeast expressing Caspase-1-ASC, luminescence counter screen; 66% of 1,000 active
NALP3 retest: confirmation retest of NALP3 inhibitors in yeast; yeast expressing human NALP3, luminescence read-out; shares compounds with NLRP3 yeast inh; AID 488794; inhibition, % at 10 µM; 53% of 1,000 active
Numbers without * were called inactive. Rows were chosen to be rich in hits. Some 4.8% of all compounds tested hit in one or more screens of this group. Rule as the data show it, unless noted: active = inhibition above about 50%; inactive = the rest.

Results for CN(C)C=NNC(=O)c1ccccc1Cl ?
UCH37 inh: 7

Results for CCn1c(SCC(=O)NN=Cc2ccc(O)c(OC)c2)nc2ccccc21 ?
UCH37 inh: 3

Results for COc1ccc(CCn2c(C3CCCCC3)nc3c(c(=O)c4ccccc4n3C)c2=O)cc1OC ?
ATG4B inh: 24; ALR inh: -13; Calb FLC: 4; UCH37 inh: 3; NLRP3 yeast inh: 64*; NALP1 yeast inh: -4; NALP3 yeast conf: 84*; Casp1 ASC ctr: 44; NALP3 retest: 50

How did CNC(=S)NN=Cc1cc(Br)cc(Br)c1O do in these assays?
UCH37 inh: -68

How did COCCn1c(SCC(=O)c2ccc3c(c2)OCCO3)nnc1C(C)C do in these assays?
ATG4B inh: -15; ALR inh: 23; Calb FLC: -5; UCH37 inh: 3; NLRP3 yeast inh: 12

Results for O=S(=O)(Nc1ccc(N=Nc2ccccc2)cc1)c1ccccc1 ?
ATG4B inh: -4; ALR inh: -1; Calb FLC: -2; UCH37 inh: 4; NLRP3 yeast inh: 59*; NALP1 yeast inh: 36; NALP3 yeast conf: 3

How did Brc1ccc2c(c1)CN1CCCC1=N2 do in these assays?
ATG4B inh: 3; ALR inh: -19; Calb FLC: 38; NLRP3 yeast inh: 63*; NALP1 yeast inh: 19; NALP3 yeast conf: 80*; Casp1 ASC ctr: 53*; NALP3 retest: 51*

Results for Nc1cc(=O)[nH]c(SCc2ccc(Cl)cc2)n1 ?
ATG4B inh: 3; ALR inh: -1; Calb FLC: 16; UCH37 inh: 10; NLRP3 yeast inh: 13; NALP1 yeast inh: 19

What do the screens show for `FC(F)(F)c1cc(-c2ccccc2)nc(NCc2cccnc2)n1`?
ATG4B inh: 6; ALR inh: 0; Calb FLC: 1; UCH37 inh: -15; NLRP3 yeast inh: 54*; NALP1 yeast inh: 10; NALP3 yeast conf: 24

Results for CSCc1cc(N(C)c2ccccc2)nc(-c2ccccn2)n1 ?
ATG4B inh: 3; ALR inh: 0; Calb FLC: -33; NLRP3 yeast inh: 67*; NALP1 yeast inh: -3; NALP3 yeast conf: 71*; Casp1 ASC ctr: 74*; NALP3 retest: 81*

What do the screens show for `CCOc1cc(C=NNc2nc(N3CCCCC3)nc(N3CCCCC3)n2)ccc1OC(=O)c1ccco1`?
UCH37 inh: 3

How did COC(=O)NN=Cc1cc(Br)ccc1O do in these assays?
UCH37 inh: -7

How did NC(=NO)c1ccccc1N1CCCCC1 do in these assays?
UCH37 inh: -1

Results for CCOC(=O)NN=Cc1c(C)c(C(=O)c2ccc(F)cc2)n2ccccc12 ?
UCH37 inh: 1

What do the screens show for `Cc1ccc(N2CCN(CC(O)COc3ccc([N+](=O)[O-])cc3)CC2)cc1` (configuration not stated)?
ATG4B inh: -7; ALR inh: 12; Calb FLC: -16; UCH37 inh: 1; NLRP3 yeast inh: 27; NALP1 yeast inh: 7

Results for COc1ccc(C=NNC(=O)CN2CCN(Cc3ccccc3)CC2)cc1Br ?
UCH37 inh: 4

What do the screens show for `Cc1ccc(C(=O)c2no[n+]([O-])c2C(=O)c2ccc(C)cc2)cc1`?
ATG4B inh: 8; ALR inh: 48; Calb FLC: 2; UCH37 inh: 4; NLRP3 yeast inh: 59*; NALP1 yeast inh: 91; NALP3 yeast conf: 63*; Casp1 ASC ctr: 72*; NALP3 retest: 52*

Results for COc1ccc(-c2csc(NC(=O)c3ccccc3F)c2C(=O)O)cc1 ?
ATG4B inh: 14; ALR inh: -18; Calb FLC: 10; UCH37 inh: 4; NLRP3 yeast inh: 81*; NALP1 yeast inh: 21; NALP3 yeast conf: 94*; Casp1 ASC ctr: 91*; NALP3 retest: 81*

What do the screens show for `COc1ccc(C(C)(C)C)cc1NC(=O)c1cncc(Br)c1`?
ATG4B inh: -3; ALR inh: -31; Calb FLC: -1; UCH37 inh: 1; NLRP3 yeast inh: 56*; NALP1 yeast inh: 5; NALP3 yeast conf: 62*; Casp1 ASC ctr: 58*; NALP3 retest: 55*

Assay outcomes as filed in PubChem BioAssay.
